Experimental data taken from ChEMBL document CHEMBL2311378, “Synthesis and biological activity against Trypanosoma cruzi of substituted 1,4-naphthoquinones” (Eur J Med Chem, 2013).

What was measured:
[1] = test system: Trypanosoma cruzi; assay: Antitrypanosomal activity against Trypanosoma cruzi Y bloodstream trypomastigotes isolated from infected Swiss mouse blood assessed as lysis level after 24 hrs; assay type: functional, organism-based
How it was run: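 Infected mouse blood diluted with healthy mouse blood to 10⁶ trypomastigotes ml⁻¹. Compounds dissolved in DMSO, added to the blood, and incubated at 4 °C for 24 h. Remaining trypomastigotes were counted. Run in triplicate alongside DMSO and crystal violet controls. IC50 is the concentration lysing 50% of parasites.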

[2] = test system: Trypanosoma cruzi; assay: Antitrypanosomal activity against Trypanosoma cruzi Y bloodstream trypomastigotes isolated from infected Swiss mouse blood assessed as lysis level at 32.0 uM after 24 hrs; assay type: functional
[3] = test system: Trypanosoma cruzi; assay: Antitrypanosomal activity against Trypanosoma cruzi Y bloodstream trypomastigotes isolated from infected Swiss mouse blood assessed as lysis level at 2.0 uM after 24 hrs; assay type: functional
[4] = test system: Trypanosoma cruzi; assay: Antitrypanosomal activity against Trypanosoma cruzi Y bloodstream trypomastigotes isolated from infected Swiss mouse blood assessed as lysis level at 8.0 uM after 24 hrs; assay type: functional
[5] = test system: Trypanosoma cruzi; assay: Antitrypanosomal activity against Trypanosoma cruzi Y bloodstream trypomastigotes isolated from infected Swiss mouse blood assessed as lysis level at 0.5 uM after 24 hrs; assay type: functional

## CCCCCCCC/C=C/CCCCCCCC1=C(O)C(=O)c2ccccc2C1=O
[1]
  IC50: 10.6 µM
[2]
  Activity: 57.6%
[3]
  Activity: 22.5%
[4]
  Activity: 51.3%
[5]
  Activity: 13.1%

## CCCCCCCC/C=C/CCCCCCCC1=C(C)C(=O)c2ccccc2C1=O
[1]
  IC50: 32.6 µM
[2]
  Activity: 34%
[3]
  Activity: 25.1%
[4]
  Activity: 35.1%
[5]
  Activity: 27.2%

## CCCCCCCC/C=C/CCCCCCCC1=CC(=O)c2ccccc2C1=O
[1]
  IC50: 8.1 µM
[2]
  Activity: 49.2%
[3]
  Activity: 45.5%
[4]
  Activity: 46.1%
[5]
  Activity: 37.2%

## CCCCC/C=C\C/C=C/CCCCCCCC1=C(O)C(=O)c2ccccc2C1=O
[1]
  IC50: 7.8 µM
[2]
  Activity: 50.8%
[3]
  Activity: 47.6%
[4]
  Activity: 42.9%
[5]
  Activity: 44.5%

## CCCCC/C=C/C/C=C/CCCCCCCC1=C(C)C(=O)c2ccccc2C1=O
[1]
  IC50: 16.9 µM
[2]
  Activity: 44.5%
[3]
  Activity: 25.6%
[4]
  Activity: 47.1%
[5]
  Activity: 15.2%

## CCCCC/C=C/C/C=C/CCCCCCCC1=CC(=O)c2ccccc2C1=O
[1]
  IC50: 26.4 µM
[2]
  Activity: 49.2%
[3]
  Activity: 7.8%
[4]
  Activity: 30.9%
[5]
  Activity: 0%

## CCCCCCCC1=C(CCCCCCC)C(=O)c2ccccc2C1=O
[1]
  IC50: 124 µM
[2]
  Activity: 18.3%
[3]
  Activity: 8.9%
[4]
  Activity: 10.6%
[5]
  Activity: 8.1%

## O=C1C(CCCCc2ccccc2)=C(CCCCc2ccccc2)C(=O)c2ccccc21
[1]
  IC50: 25.1 µM
[2]
  Activity: 44%
[3]
  Activity: 21.5%
[4]
  Activity: 35.1%
[5]
  Activity: 3%

## COc1ccc(C(CC(=O)O)C2=C(C)C(=O)c3ccccc3C2=O)cc1 (racemic)
[1]
  IC50: 17.4 µM
[2]
  Activity: 55%
[3]
  Activity: 24.6%
[4]
  Activity: 34%
[5]
  Activity: 12%

## COc1ccc(C(CC(=O)O)C2=CC(=O)c3ccccc3C2=O)cc1 (racemic)
[1]
  IC50: 48.5 µM
[2]
  Activity: 38.7%
[3]
  Activity: 10.5%
[4]
  Activity: 14.1%
[5]
  Activity: 0%

## CN(C)c1ccc(C(=C2C=CC(=[N+](C)C)C=C2)c2ccc(N(C)C)cc2)cc1 [GENTIAN VIOLET]
[1]
  IC50: 31 µM

## O=C1C=C(O)C(=O)c2ccccc21 [LAWSONE]
[1]
  IC50: > 2500 µM
